# Measured values reported in ChEMBL document CHEMBL5244265 (Bioorg Med Chem, 2020).
# Key:
# Kallikrein-7 [1] = target: T1, Kallikrein-7 (Homo sapiens, UniProt P49862); experiment: Inhibition of human recombinant kallikrein 7 (23 to 252 residues) using MCA-RPKPVE-Nval-WRK(Dnp)-NH2 as substrate by fluorescence based analysis
# Method in brief: (§1)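 Fluorogenic assay with HNE (MeOSucAAPV-AMC substrate) or human KLK7 ([…] substrate). Test compounds ran as a 10-dose, 3-fold dilution series from 1 μM in duplicate, with controls tested in the same run. Activity was taken from the initial linear slope of the fluorescence increase over time. Results are mean of n = 2, expressed relative to 0.5% DMSO vehicle.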
# Target sequence in this assay (P49862 whole entry, the tested form may be a part): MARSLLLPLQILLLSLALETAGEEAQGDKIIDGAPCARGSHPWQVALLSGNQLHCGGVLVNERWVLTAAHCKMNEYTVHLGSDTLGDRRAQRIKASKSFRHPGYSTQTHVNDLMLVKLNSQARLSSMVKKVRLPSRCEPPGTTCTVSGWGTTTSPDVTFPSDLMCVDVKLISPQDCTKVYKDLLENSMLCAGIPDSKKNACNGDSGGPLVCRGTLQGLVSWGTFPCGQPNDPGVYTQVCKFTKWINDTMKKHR
# Kallikrein-7 [2] = target: T1, Kallikrein-7; experiment: Inhibition of KLK7 (unknown origin); method in brief: as §1
# Target sequence in this assay (P49862 whole entry, the tested form may be a part): as above
# [3] = Inhibition of Bacillus licheniformis Proteinase A using Z-GPR-AMC as substrate by fluorescence based analysis
# Method in brief: (§2)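 Each enzyme was read as a time course of rising fluorescence from cleavage of its AMC-labelled peptide substrate. The initial linear slope (signal/min) was analysed. Non-human sources: chymotrypsin from bovine pancreas, proteinase A from B. licheniformis, proteinase K from T. album limber.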
# Kallikrein-7 [4] = target: T1, Kallikrein-7; experiment: Inhibition of human recombinant kallikrein 7 (23 to 252 residues) using MCA-RPKPVE-Nval-WRK(Dnp)-NH2 as substrate by fluorescence based analysis relative to gabexate mesylate; method in brief: as §1
# Target sequence in this assay (P49862 30-253 limits assumed): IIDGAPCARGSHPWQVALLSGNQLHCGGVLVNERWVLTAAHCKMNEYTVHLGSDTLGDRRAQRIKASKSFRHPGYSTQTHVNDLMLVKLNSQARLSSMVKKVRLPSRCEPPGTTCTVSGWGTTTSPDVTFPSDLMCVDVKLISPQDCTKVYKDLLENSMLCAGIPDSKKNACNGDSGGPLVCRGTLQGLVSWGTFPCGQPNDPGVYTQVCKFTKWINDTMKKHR
# [5] = Selectivity ratio of IC50 for chymotrypsin in bovine pancreas to IC50 for human neutrophil elastase
# Neutrophil elastase [6] = target: T2, Neutrophil elastase (Homo sapiens, UniProt P08246); experiment: Inhibition of elastase in human neutrophil using N-(OMe-succinyl)-Ala-Ala-Pro-Val-p-nitroanilide as substrate preincubated with enzyme for 15 mins followed by substrate addition and measured every 30s for 30 mins by absorbance based analysis
# T2 sequence (P08246 whole entry): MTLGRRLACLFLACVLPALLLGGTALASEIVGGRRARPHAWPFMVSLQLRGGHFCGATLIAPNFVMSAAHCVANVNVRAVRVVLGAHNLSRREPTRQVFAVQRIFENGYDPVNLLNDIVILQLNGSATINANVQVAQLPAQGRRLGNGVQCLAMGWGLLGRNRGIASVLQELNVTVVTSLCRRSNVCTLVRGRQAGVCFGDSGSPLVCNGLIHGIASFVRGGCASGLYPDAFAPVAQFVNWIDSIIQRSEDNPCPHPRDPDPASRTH
# Method in brief: (§3)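 HNE stock at 100 μg/mL and substrate stock at 2 mM, both in 0.1 M Tris–0.5 M NaCl pH 7.5. Compound or DMSO was preincubated with enzyme in the same buffer for 15 min at room temperature, then substrate was added. A405 was read every 30 s for 30 min. Activity was taken from the initial slope as a percentage of the uninhibited reaction.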
# [7] = target: T3, Neutrophil elastase (Homo sapiens) (UniProt P08246); experiment: Inhibition of elastase in human neutrophil using MeOSuc-AAPV-AMC as substrate by fluorescence based analysis relative to sivelestat; format: cell-based; method in brief: as §1
# T3 sequence (whole entry): T2 sequence (P08246 whole entry)
# [8] = Inhibition of porcine pancreatic elastase; parameters: species or system Sus scrofa
# [9] = target: T3, Neutrophil elastase (Homo sapiens); experiment: Inhibition of elastase in human neutrophil using N-(OMe-succinyl)-Ala-Ala-Pro-Val-p-nitroanilide as substrate preincubated with enzyme for 15 mins followed by substrate addition and measured every 30s for 30 mins by absorbance based analysis relative to symplostatin 5; details: time 45.0 min; method in brief: as §3
# [10] = Inhibition of Tritirachium album limber Proteinase K using H-D-CHA -Ala-Arg-AMC.2AcOH as substrate by fluorescence based analysis; parameters: species or system Parengyodontium album; method in brief: as §2
# Neutrophil elastase [11] = target: T2, Neutrophil elastase; experiment: Inhibition of elastase in human neutrophil using MeOSuc-AAPV-AMC as substrate by fluorescence based analysis; format: cell-based; method in brief: as §1
# [12] = Inhibition of chymotrypsin in bovine pancreas using Suc-AAPF-AMC as substrate by fluorescence based analysis; format: tissue-based, Bos taurus; method in brief: as §2
# Bacillus licheniformis = experiment: Inhibition of Bacillus licheniformis Proteinase A using Z-GPR-AMC as substrate by fluorescence based analysis relative to leupeptin; method in brief: as §2
# [13] = target: T3, Neutrophil elastase (Homo sapiens); experiment: Inhibition of elastase in human neutrophil using N-(OMe-succinyl)-Ala-Ala-Pro-Val-p-nitroanilide as substrate preincubated with enzyme for 15 mins followed by substrate addition and measured every 30s for 30 mins by absorbance based analysis relative to sivelestat; details: time 45.0 min; method in brief: as §3
# Parengyodontium album = experiment: Inhibition of Tritirachium album limber Proteinase K using H-D-CHA -Ala-Arg-AMC.2AcOH as substrate by fluorescence based analysis relative to proteinase K inhibitor; method in brief: as §2
# [14] = target: T3, Neutrophil elastase (Homo sapiens); experiment: Inhibition of elastase in human neutrophil using N-(OMe-succinyl)-Ala-Ala-Pro-Val-p-nitroanilide as substrate preincubated with enzyme for 15 mins followed by substrate addition and measured every 30s for 30 mins by absorbance based analysis relative to tutuilamide A; details: time 45.0 min
# Method in brief: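 Human neutrophil elastase, from a 100 μg/mL enzyme stock in 0.1 M Tris–0.5 M NaCl (pH 7.5), was preincubated with compound at varying doses or DMSO vehicle for 15 min at room temperature in the same buffer. The p-nitroanilide substrate was added from a 2 mM stock, and A405 was read every 30 s for 30 min. Activity was taken as the initial slope, expressed as % of the uninhibited reaction, and IC50 came from dose-response.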
# Kallikrein-7 [15] = target: T1, Kallikrein-7; experiment: Inhibition of human recombinant kallikrein 7 (23 to 252 residues) using MCA-RPKPVE-Nval-WRK(Dnp)-NH2 as substrate by fluorescence based analysis relative to tutuilamide A; method in brief: as §1
# Target sequence in this assay (P49862 30-253 limits assumed): as the sequence (P49862 30-253 limits assumed) above
smiles,measurement,setting,value
CCOC(=O)c1ccc(OC(=O)CCCCCNC(=N)N)cc1,IC50,Kallikrein-7 [1],28400 nM
CC[C@@H](C)[C@H]1C(=O)N(C)[C@@H](Cc2ccc(O)cc2)C(=O)N[C@H]([C@H](C)CC)C(=O)O[C@H](C)[C@H](NC(=O)[C@H](CCC(N)=O)NC(=O)C(C)C)C(=O)N[C@@H](CC(C)C)C(=O)N[C@H]2CC[C@@H](O)N1C2=O,IC50,Kallikrein-7 [2],1 nM
CC(=O)N[C@@H](CC(C)C)C(=O)N[C@@H](CC(C)C)C(=O)N[C@H](C=O)CCCNC(=N)N [LEUPEPTIN],IC50,[3],129000 nM
C/C=C1\NC(=O)[C@@H](NC(=O)[C@@H](NC(=O)[C@H](C)NC(=O)C/C(C)=C/Cl)[C@@H](C)CC)[C@@H](C)OC(=O)[C@H](C(C)C)NC(=O)[C@H](Cc2ccc(O)cc2)N(C)C(=O)[C@H](Cc2ccccc2)N2C(=O)[C@H](CC[C@H]2O)NC1=O,fold change (FC),Kallikrein-7 [4],5680
same,Ratio IC50,[5],100
same,IC50,Neutrophil elastase [6],44 nM
same,fold change (FC),[7],5
same,IC50,[8],1.2 nM
same,fold change (FC),[9],2.1
same,IC50,[3],31.3 nM
same,IC50,[10],12.3 nM
same,IC50,Neutrophil elastase [11],0.73 nM
same,IC50,[12],97.4 nM
same,fold change (FC),Bacillus licheniformis,4000
same,fold change (FC),[13],2.9
same,fold change (FC),Parengyodontium album,15
same,IC50,Kallikrein-7 [1],5 nM
C/C=C1\NC(=O)[C@@H](NC(=O)[C@H](CCC(N)=O)NC(=O)CCCCC)[C@@H](C)OC(=O)[C@H](C(C)C)NC(=O)[C@H](Cc2ccc(O)cc2)N(C)C(=O)[C@H](Cc2ccccc2)N2C(=O)[C@H](CC[C@H]2O)NC1=O [LYNGBYASTATIN 7],fold change (FC),[14],1.5
same,fold change (FC),Kallikrein-7 [15],1.6
same,IC50,Kallikrein-7 [1],3.1 nM
CC[C@H](C)[C@@H]1NC(=O)[C@H](Cc2ccc(OCc3ccn(C)n3)cc2)N(C)C(=O)[C@H]([C@@H](C)CC)N2C(=O)[C@H](CC[C@H]2O)NC(=O)[C@H](CC(C)C)NC(=O)[C@@H](NC(=O)[C@H](CCC(N)=O)NC(=O)C(C)C)[C@@H](C)OC1=O,IC50,Kallikrein-7 [2],0.2 nM
